The values that follow come from ChEMBL document CHEMBL2010787, “Design and synthesis of novel 5-phenyl-N-piperidine ethanone containing 4,5-dihydropyrazole derivatives as potential antitumor agents” (Eur J Med Chem, 2012).

One experiment relates to MGC-803. The experiment is described as follows: Cytotoxicity against human MGC803 cells after 48 hrs by MTT assay. As to conditions: MGC-803, 48 h. It is filed as functional, cell-based. In a few lines:
(§1)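 Log-phase tumor cells grown in RPMI 1640 with 10% FBS, diluted to 3 × 10⁴ cells/mL, and seeded in 96-well plates. Plates were held 24 h at 37 °C in 5% CO₂, then compounds were added at preset concentrations (6 wells each), with 5-fluorouracil as positive reference. After 48 h exposure, MTT in PBS (2.5 mg/mL) was added for 4 h. Formazan was dissolved in DMSO and read at 570 nm. IC50 is the concentration giving 50% survival; results are the mean of three experiments in triplicate.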
For orientation: Tetrazolium assays rely on reduction of a dye to a coloured formazan, in cell work by metabolically active cells.

Another experiment deals with Bcap37. The experiment is described as follows: Cytotoxicity against human Bcap37 cells after 48 hrs by MTT assay. It is filed as functional, cell-based. As to conditions: Bcap37, 48 h. In a few lines: as §1
For another experiment, the system named is SGC-7901. The experiment is described as follows: Cytotoxicity against human SGC7901 cells after 48 hrs by MTT assay. It counts as functional, cell-based. As to conditions: SGC-7901, 48 h. In a few lines: as §1
Experiment [1] addresses Telomerase reverse transcriptase (Homo sapiens, UniProt O14746). The experiment can be described thus: Inhibition of telomerase activity in human MGC803 cells after 24 hrs by TRAP-PCR-ELISA assay. (In general: In an ELISA, binding on a coated surface is turned into a signal by an enzyme label.)

Sequence of Telomerase reverse transcriptase (O14746 whole entry): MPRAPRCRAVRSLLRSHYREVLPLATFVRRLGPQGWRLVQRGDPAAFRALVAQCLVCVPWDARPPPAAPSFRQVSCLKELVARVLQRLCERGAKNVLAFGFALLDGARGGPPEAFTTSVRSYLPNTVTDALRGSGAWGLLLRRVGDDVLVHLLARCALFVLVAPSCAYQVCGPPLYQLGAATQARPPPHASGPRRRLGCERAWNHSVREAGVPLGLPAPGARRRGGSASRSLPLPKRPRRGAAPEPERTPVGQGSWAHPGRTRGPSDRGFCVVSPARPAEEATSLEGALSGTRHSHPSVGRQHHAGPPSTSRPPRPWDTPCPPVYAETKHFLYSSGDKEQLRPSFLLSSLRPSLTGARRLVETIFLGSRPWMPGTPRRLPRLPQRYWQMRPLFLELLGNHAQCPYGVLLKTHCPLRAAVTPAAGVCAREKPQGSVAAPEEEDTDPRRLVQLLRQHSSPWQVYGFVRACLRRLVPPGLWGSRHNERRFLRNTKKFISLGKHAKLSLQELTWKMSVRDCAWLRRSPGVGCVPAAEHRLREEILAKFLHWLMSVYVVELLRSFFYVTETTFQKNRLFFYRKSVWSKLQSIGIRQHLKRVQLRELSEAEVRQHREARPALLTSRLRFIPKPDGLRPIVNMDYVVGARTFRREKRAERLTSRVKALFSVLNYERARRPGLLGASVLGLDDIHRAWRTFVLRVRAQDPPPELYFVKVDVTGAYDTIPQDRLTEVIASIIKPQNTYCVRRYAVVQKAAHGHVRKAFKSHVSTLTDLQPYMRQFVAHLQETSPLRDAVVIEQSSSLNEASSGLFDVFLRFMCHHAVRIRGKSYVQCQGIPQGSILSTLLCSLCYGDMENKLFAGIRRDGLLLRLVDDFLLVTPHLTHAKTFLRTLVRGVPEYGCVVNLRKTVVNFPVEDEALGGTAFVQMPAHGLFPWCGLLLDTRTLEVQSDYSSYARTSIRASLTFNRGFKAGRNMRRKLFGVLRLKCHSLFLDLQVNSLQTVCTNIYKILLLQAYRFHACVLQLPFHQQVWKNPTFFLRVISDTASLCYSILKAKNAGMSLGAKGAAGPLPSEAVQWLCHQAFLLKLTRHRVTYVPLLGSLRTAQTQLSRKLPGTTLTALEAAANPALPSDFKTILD

As for `CC1=NN(C(=O)CN2CCC(O)CC2)C(c2ccccc2O)C1` (stereo not given), the IC50 came out at 4.12 µM in the experiment on MGC-803, 18.7 µM with Bcap37, 5.71 µM in the experiment with SGC-7901 and 9.11 µM in experiment [1].
With `CC1=NN(C(=O)CN2CCCCC2C)C(c2ccccc2O)C1` (stereo not given), the values for the IC50 in the experiment with MGC-803, in the experiment with Bcap37 and in the experiment on SGC-7901 were 11.7 µM, 16.3 µM and 11.2 µM, respectively.
In the same order, the values of `CCC1CCCCN1CC(=O)N1N=C(C)CC1c1ccccc1O` (stereo not given) are 15.7 µM, 10.7 µM and 12.9 µM.
Turning to `CC1=NN(C(=O)CN2CCC(C)CC2)C(c2ccccc2O)C1` (stereo not given), the IC50 in the experiment on MGC-803 was determined as 3.55 µM; with Bcap37 it was 6.81 µM; with SGC-7901 it was 4.6 µM; in experiment [1], 5.99 µM.
As for `CC1=NN(C(=O)CN2CCCCC2C(N)=O)C(c2ccccc2O)C1` (stereo not given), the half-inhibitory concentration (IC50) in the experiment with MGC-803 amounted to 38.8 µM; in the experiment with Bcap37 it was 41.1 µM; with SGC-7901, 39.2 µM.
As to `CC1=NN(C(=O)CN2CCC(C(F)(F)F)CC2)C(c2ccccc2O)C1` (stereo not given), the IC50 is 2.64 µM in the experiment with MGC-803, 8.55 µM in the experiment with Bcap37, 3.22 µM in the experiment with SGC-7901 and 8.81 µM in experiment [1].
In the same order, the values of `CC1=NN(C(=O)CN2CCCCC2[N+](=O)[O-])C(c2ccccc2O)C1` (stereo not given) are 28.3 µM, 32.3 µM, 30.7 µM and 42.1 µM.
`CCC1CCCCN1CC(=O)N1N=C(c2cc3ccccc3oc2=O)CC1c1ccccc1` (stereo not given): the IC50 with MGC-803 worked out at 8.71 µM; in the experiment on Bcap37, 7.3 µM; with SGC-7901, 6 µM.
As to `CC1CCN(CC(=O)N2N=C(c3cc4ccccc4oc3=O)CC2c2ccccc2)CC1` (stereo not given), the IC50 with MGC-803 turned out to be 3.01 µM; in the experiment with Bcap37, 6.57 µM; with SGC-7901, 4.7 µM; in experiment [1], 2 µM.
Consider `O=C(CN1CCC(Br)CC1)N1N=C(c2cc3ccccc3oc2=O)CC1c1ccccc1` (stereo not given), for which the IC50 was found to be 7.01 µM in the experiment with MGC-803, 8.76 µM in the experiment on Bcap37, 10.3 µM in the experiment with SGC-7901 and 4.11 µM in experiment [1].
For the compound `O=c1[nH]cc(F)c(=O)[nH]1` [FLUOROURACIL], the figures for the IC50 in the experiment with MGC-803, with Bcap37 and in the experiment with SGC-7901 were 3.42 µM, 5.33 µM and 7.11 µM, respectively.
Regarding `CC[n+]1c(-c2ccccc2)c2cc(N)ccc2c2ccc(N)cc21` [HOMIDIUM BROMIDE], the midpoint of inhibition in experiment [1], the IC50, lay at 2.47 µM.

Broadly, the IC50 is the point on the concentration scale where inhibition reaches its midpoint.
